Data taken from publication PMC6702078 (Biochemical pharmacology, 2019).

Experiments:
[1] = biological target: PARP-1 (Homo sapiens, UniProt P09874); experiment: PARP-1 activity assay in cell free system; assay type: biochemical; conditions: inhibitors at 10μM; pADPr Western blot and colorimetric assay (Fig.4C-D)
Procedure, shortened: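 Commercial PARP-1 enzyme was activated by either H4 histone or endonuclease-digested plasmid DNA, with NAD and inhibitor or water, in PARP-1 reaction buffer (Tris pH 8.0, MgCl2, Triton X-100). Reactions ran 30 min at room temperature. pADPr was detected by SDS-PAGE and anti-pADPr Western blot, relative to DMSO-treated mixtures. Inhibitors were tested at 10 μM.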

[2] = test system: PARP1 enzymatic activity in PC cells; experiment: PARP-1 inhibitory assay in human cell culture; assay type: cell-based
Procedure, shortened: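 Graded doses of test compound were added in complete medium for 24 or 48 h. Cells were lysed in SDS sample buffer at 1 × 10^7 cells/ml and boiled 5 min. Poly(ADP-ribose) was assessed by SDS-PAGE and Western blot with mouse anti-pADPr (1:500).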

[3] = test system: androgen-dependent LNCaP PC cells; experiment: Cell viability; assay type: cell-based, human; conditions: for IC50 / IC70 / IC90 / IC20: Homo sapiens, 96 h; for IC50: read-out: ED50; for IC70: read-out: ED70; for IC90: read-out: ED90; for IC20: read-out: ED20; for effect on viability: escalating concentrations, 96 hours (Fig.5C)
[4] = test system: castration-resistant PC-3 PC cells; experiment: Cell viability; assay type: cell-based, human; conditions: for IC20 / IC50 / IC70 / IC90: Homo sapiens, 96 h; for IC20: read-out: ED20; for IC50: read-out: ED50; for IC70: read-out: ED70; for IC90: read-out: ED90; for effect on viability: PC-3, escalating concentrations, 96 hours (Fig.5D)
[5] = test system: castration-resistant DU-145 PC cells; experiment: Cell viability; assay type: cell-based, human; conditions: for ED20 / ED50 / ED70 / ED90: DU-145, 96 hours, CellTiter Blue; for effect on viability: DU-145, escalating concentrations, 96 hours (Fig.5E)
[6] = test system: AR transcriptional activity; experiment: AR luciferase reporter assay in LNCaP with R1881; assay type: cell-based, human; conditions: R1881 2.5nM, 8 hrs
[7] = Kinetic aqueous solubility in PBS; assay type: physicochemical; conditions: phosphate buffered saline, pH 7.4, aqueous buffer, kinetic from dmso stock
[8] = Mouse liver microsome stability; assay type: in vitro ADME; conditions: male, CD-1, mouse, liver microsomes, pH 7.4
[9] = Human liver microsome stability; assay type: in vitro ADME; conditions: both, liver microsomes, pH 7.4
[10] = Mouse plasma stability; assay type: in vitro ADME; conditions: for half-life at 1 μM: male, C57BL/6, mouse, pH 7.4
[11] = biological target: hCYP3A4 (Homo sapiens, UniProt P08684); experiment: Cytochrome P450 inhibition CYP3A4; assay type: in vitro ADME
hCYP3A4, sequence (P08684 whole entry): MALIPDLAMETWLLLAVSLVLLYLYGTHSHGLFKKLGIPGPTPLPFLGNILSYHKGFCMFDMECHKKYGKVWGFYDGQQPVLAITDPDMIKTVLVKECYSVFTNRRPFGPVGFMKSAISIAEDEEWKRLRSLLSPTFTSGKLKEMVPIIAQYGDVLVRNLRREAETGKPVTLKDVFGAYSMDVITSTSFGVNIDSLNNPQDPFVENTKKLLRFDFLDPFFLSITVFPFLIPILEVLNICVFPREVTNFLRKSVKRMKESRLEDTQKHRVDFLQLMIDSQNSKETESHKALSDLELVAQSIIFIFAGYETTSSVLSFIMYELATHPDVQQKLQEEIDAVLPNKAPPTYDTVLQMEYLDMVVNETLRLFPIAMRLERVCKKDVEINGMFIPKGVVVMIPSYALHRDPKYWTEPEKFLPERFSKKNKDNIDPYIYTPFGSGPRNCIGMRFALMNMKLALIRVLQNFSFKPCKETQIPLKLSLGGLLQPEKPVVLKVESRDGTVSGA

[12] = biological target: hCYP2D6 (Homo sapiens, UniProt P10635); experiment: Cytochrome P450 inhibition CYP2D6; assay type: in vitro ADME
hCYP2D6, sequence (P10635 whole entry): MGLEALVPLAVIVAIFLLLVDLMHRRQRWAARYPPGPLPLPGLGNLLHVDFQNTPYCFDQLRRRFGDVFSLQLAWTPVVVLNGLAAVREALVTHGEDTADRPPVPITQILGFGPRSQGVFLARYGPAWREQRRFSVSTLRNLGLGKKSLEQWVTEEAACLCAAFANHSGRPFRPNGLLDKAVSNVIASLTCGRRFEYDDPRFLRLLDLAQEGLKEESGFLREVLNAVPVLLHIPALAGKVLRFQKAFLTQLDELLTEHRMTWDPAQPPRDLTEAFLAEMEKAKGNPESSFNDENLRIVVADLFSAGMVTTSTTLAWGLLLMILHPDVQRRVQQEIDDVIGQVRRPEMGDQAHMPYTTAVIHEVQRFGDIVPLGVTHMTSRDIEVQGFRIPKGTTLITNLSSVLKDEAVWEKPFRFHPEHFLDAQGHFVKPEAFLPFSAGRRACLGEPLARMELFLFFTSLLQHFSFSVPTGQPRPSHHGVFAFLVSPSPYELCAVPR

[13] = biological target: hCYP2C9 (Homo sapiens, UniProt P11712); experiment: Cytochrome P450 inhibition CYP2C9; assay type: in vitro ADME
hCYP2C9, sequence (P11712 whole entry, canonical isoform): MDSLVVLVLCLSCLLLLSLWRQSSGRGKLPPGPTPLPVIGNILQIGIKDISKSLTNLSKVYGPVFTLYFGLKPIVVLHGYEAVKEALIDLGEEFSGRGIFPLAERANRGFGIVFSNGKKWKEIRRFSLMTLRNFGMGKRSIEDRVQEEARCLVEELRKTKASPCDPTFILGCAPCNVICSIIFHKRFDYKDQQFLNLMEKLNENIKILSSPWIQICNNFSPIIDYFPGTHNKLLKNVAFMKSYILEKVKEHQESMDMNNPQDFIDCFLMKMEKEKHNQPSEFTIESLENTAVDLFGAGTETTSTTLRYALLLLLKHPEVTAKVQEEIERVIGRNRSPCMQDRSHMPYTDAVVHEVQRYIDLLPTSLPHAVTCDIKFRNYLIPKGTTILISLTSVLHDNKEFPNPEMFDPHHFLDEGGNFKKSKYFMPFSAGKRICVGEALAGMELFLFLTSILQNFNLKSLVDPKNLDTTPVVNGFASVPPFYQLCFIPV

[14] = test system: LNCaP expressing both wild-type and constitutively active AR splice variant AR-V7; experiment: Cell viability; assay type: cell-based, human; conditions: LNCaP AR-V7, 96 hours, CellTiter Blue, XLfit
[15] = test system: AR transcriptional activity; experiment: AR luciferase reporter assay in LNCaP expressing AR-V7; assay type: cell-based, human; conditions: LNCaP stably expressing AR-V7, luciferase, 8 hrs
[16] = test system: PSA expression; experiment: PSA expression by Western blot in LNCaP expressing AR-V7; assay type: cell-based, human; conditions: LNCaP stably expressing AR-V7, 10μM, 24 hrs
Procedure, shortened: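 Cells were lysed in 1x SDS sample buffer (1 × 10^7 cells/ml) and boiled 5 min. PSA and AR levels were assessed by SDS-PAGE and Western blot.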

PARP-1, sequence (P09874 whole entry): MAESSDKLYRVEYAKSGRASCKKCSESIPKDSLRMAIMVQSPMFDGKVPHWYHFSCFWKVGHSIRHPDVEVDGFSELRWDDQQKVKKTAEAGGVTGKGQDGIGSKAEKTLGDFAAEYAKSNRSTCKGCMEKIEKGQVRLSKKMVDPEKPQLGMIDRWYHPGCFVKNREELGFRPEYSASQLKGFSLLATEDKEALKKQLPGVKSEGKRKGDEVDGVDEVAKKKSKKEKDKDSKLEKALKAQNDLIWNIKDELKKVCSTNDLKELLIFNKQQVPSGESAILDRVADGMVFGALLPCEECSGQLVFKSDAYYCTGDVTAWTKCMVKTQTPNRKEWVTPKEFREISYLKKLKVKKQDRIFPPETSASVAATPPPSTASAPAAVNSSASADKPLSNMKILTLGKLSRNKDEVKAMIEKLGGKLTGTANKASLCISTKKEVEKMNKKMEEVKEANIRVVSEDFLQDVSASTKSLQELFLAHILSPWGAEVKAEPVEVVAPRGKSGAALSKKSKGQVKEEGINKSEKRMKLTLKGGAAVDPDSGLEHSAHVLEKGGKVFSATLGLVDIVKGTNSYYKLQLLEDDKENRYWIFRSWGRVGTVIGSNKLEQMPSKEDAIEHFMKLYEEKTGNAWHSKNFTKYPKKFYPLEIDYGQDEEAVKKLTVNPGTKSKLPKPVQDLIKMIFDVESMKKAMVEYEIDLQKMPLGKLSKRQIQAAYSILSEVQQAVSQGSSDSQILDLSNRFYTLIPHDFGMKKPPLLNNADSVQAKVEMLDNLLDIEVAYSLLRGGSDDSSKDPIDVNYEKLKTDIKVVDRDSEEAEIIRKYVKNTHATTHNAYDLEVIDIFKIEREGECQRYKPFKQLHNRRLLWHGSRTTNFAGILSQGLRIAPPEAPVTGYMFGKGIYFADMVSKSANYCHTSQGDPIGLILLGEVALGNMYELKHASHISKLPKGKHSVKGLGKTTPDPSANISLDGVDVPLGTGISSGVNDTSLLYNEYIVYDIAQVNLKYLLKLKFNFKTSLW

Row | IC50 [3] | IC90 [3] | IC50 [4] | IC90 [4] | effect on R1881-mediated AR transcriptional activity [6] | solubility at 90 min [7] | remaining at 1 h, 1 μM [8] | half-life at 1 μM [9] | microsomal CLint at 1 μM [9] | remaining at 1 h, 1 μM [9] | half-life at 1 μM ([10]; mouse plasma) | IC50 [11] | Compound | IC70 [3] | IC20 [4] | IC70 [4] | ED20 [5] | ED50 [5] | ED70 [5] | ED90 [5] | IC20 [3] | also measured
1 | 3 µM | 19.4 µM | 22.4 µM | 85 µM |  | 125 µM | 98% | 1.9 min | 721 µL/min/mg | 92% | 57.2 min | 2.98 µM | C[N+]1(CC(=O)OC2CCCCCCCCCCC2)CCCC1.[I-] [MC-270016, 1-(2-(Cyclododecyloxy)-2-oxoethyl)-1-methylpyrrolidin-1-ium iodide] | 6.1 µM | 9.6 µM | 37.4 µM | 13.3 µM | 38.6 µM | 73.9 µM | 208.1 µM | 0.9 µM | IC50 [12]: 8.54 µM; IC50 [13]: > 10 µM
2 | 2.3 µM | 10.1 µM | 17.5 µM | 40.8 µM |  | 140 µM | 87% | 1.2 min | 1200 µL/min/mg | 95% | 35.9 min | 1.7 µM | C[N+]1(CC(=O)OC2CCCCCCCCCCC2)CCCCCC1.[I-] [MC-270017, 1-(2-(Cyclododecyloxy)-2-oxoethyl)-1-methylazepan-1 ium iodide] | 4.1 µM | 10.2 µM | 24.2 µM | 10.6 µM | 20.9 µM | 31.6 µM | 61.1 µM | 0.9 µM | IC50 [12]: 4.4 µM; IC50 [13]: > 10 µM
3 | 11.2 µM | 52.1 µM | 60.6 µM | 3270 µM |  | 110 µM | 88% | 1.3 min | 1070 µL/min/mg | 85% | 118 min | 3.92 µM | C[N+]1(CC(=O)OC2CCCCCCCCCCC2)CCSCC1.[I-] [MC-270021, 4-(2-(Cyclododecyloxy)-2-oxoethyl)-4-methylthiomorpholin-4-ium iodide] | 20.3 µM | 4.9 µM | 282 µM |  |  |  |  | 4.2 µM | IC50 [12]: 9.25 µM; IC50 [13]: > 10 µM
4 | 3.1 µM | 12.2 µM | 14.6 µM | 48.1 µM |  | 95.2 µM | 84% | 1.2 min | 1150 µL/min/mg | 92% | 19.6 min | 4.67 µM | CC1(C)CC[N+](C)(CC(=O)OC2CCCCCCCCCCC2)CC1.[I-] [MC-270019, 1-(2-(Cyclododecyloxy)-2-oxoethyl)-1,4,4-trimethylpiperidin-1-ium iodide] | 5.2 µM | 6.9 µM | 23.1 µM | 10.9 µM | 24.6 µM | 40.4 µM | 89.1 µM | 1.3 µM | IC50 [12]: 9.93 µM; IC50 [13]: > 10 µM

More lines, now with the values behind:

Row | Compound | IC50 [3] | IC90 [3] | IC50 [4] | IC90 [4] | effect on R1881-mediated AR transcriptional activity [6] | solubility at 90 min [7] | remaining at 1 h, 1 μM [8] | half-life at 1 μM [9] | microsomal CLint at 1 μM [9] | remaining at 1 h, 1 μM [9] | half-life at 1 μM ([10]; mouse plasma) | IC50 [11] | IC70 [3] | IC20 [4] | IC70 [4] | ED20 [5] | ED50 [5] | ED70 [5] | ED90 [5] | IC20 [3] | also measured
5 | O=C(CN1CCC1)OC1CCCCCCCCCCC1 [MC-270008, Cyclododecyl 2-(azetidin-1-yl)acetate] |  |  |  |  |  |  |  |  |  |  |  |  |  |  |  |  |  |  |  |  | PARP-1 inhibitory activity in cell free system [1]: diminished capacity to inhibit PARP-1; effect on the PARP1 enzymatic activity in PC cells [2]: insignificant effect
6 | CNCc1ccc(-c2[nH]c3cc(F)cc4c3c2CCNC4=O)cc1 [Rucaparib, reference compound] | 26.7 µM | 155 µM | 7 µM | 157 µM | only weak inhibitory effects |  |  |  |  |  |  |  | 52.6 µM | 1 µM | 23.2 µM | 0.9 µM | 5.0 µM | 14.8 µM | 82.7 µM |  | 
7 | C[N+]1(CC(=O)NC2CCCCCCCCCCC2)CCCCC1.[I-] [FC-7220, 1-[(Cyclododecylcarbamoyl)methyl]-1-methylpiperidin-1-ium iodide] | 15.2 µM | 84.2 µM | 36.8 µM | 310 µM | only weak inhibitory effects | 191 µM | 101% | 1.6 min | 850 µL/min/mg | 100% | > 240 min | 1.93 µM | 29.4 µM | 9.6 µM | 83.7 µM | 10.0 µM | 37.2 µM | 82.7 µM | 296.1 µM | 5.1 µM | IC50 [12]: 2.37 µM; IC50 [13]: > 10 µM; PARP-1 inhibitory activity in cell free system [1]: reduced anti-PARP-1 activity
8 | Cl.O=C(CN1CCCCC1)OC1CCCCCCCCCCC1 [FC-7218, Cyclododecyl 2-(piperidin-1-yl)acetate hydrochloride] |  |  |  |  | only weak inhibitory effects |  |  |  |  |  |  |  |  |  |  |  |  |  |  |  | effect on viability [3]: no significant effect; effect on viability [4]: no significant effect; effect on viability [5]: no significant effect; effect on the PARP1 enzymatic activity in PC cells [2]: insignificant effect
9 | O=C(c1cc(Cc2n[nH]c(=O)c3ccccc23)ccc1F)N1CCN(C(=O)C2CC2)CC1 [Olaparib, reference compound] | 20.4 µM | 4450 µM | 9.3 µM | 384 µM | only weak inhibitory effects |  |  |  |  |  |  |  | 163 µM | 0.9 µM | 39 µM | 1.2 µM | 7.4 µM | 22.0 µM | 125.8 µM | 0.7 µM | ED20 [14]: 7.3 µM; ED50 [14]: 61.9 µM; ED70 [14]: 228.7 µM; ED90 [14]: 1835 µM; effect on AR transcriptional activity [15]: negligible inhibitory effect; effect on PSA expression [16]: negligible inhibitory effect
10 | CCN(CC)CCOC(=O)c1ccc(N)cc1 [procaine, reference compound] |  |  |  |  |  |  |  |  |  |  |  |  |  |  |  |  |  |  |  |  | stable in PBS ([10]; PBS pH 7.4, 1 μM, 60 min, 37°C, typical value): 100%; degraded in plasma ([10]; mouse plasma, 1 μM, 60 min, 37°C, typical value): > 95%
11 | Cl.O=C(CN1CCCCC1)NC1CCCCCCCCCCC1 [FC-7219, N-cyclododecyl-2-(piperidin-1-yl)acetamide hydrochloride] |  |  |  |  | only weak inhibitory effects |  |  |  |  |  |  |  |  |  |  |  |  |  |  |  | effect on viability [3]: no significant effect; effect on viability [4]: no significant effect; effect on viability [5]: no significant effect; effect on the PARP1 enzymatic activity in PC cells [2]: insignificant effect
12 | C[C@]1(c2nc3c(C(N)=O)cccc3[nH]2)CCCN1 [Veliparib, reference compound] | 55.6 µM | 768 µM | 70.5 µM | 1630 µM | only weak inhibitory effects |  |  |  |  |  |  |  | 153 µM | 9.7 µM | 237 µM | 6.7 µM | 36.7 µM | 104.0 µM | 547.2 µM | 10.6 µM | 
13 | CNC(=O)c1ccc(N2C(=S)N(c3ccc(C#N)c(C(F)(F)F)c3)C(=O)C2(C)C)cc1F [Enzalutamide] |  |  |  |  |  |  |  |  |  |  |  |  |  |  |  |  |  |  |  |  | effect on PSA expression [16]: negligible inhibitory effect
